Assay results published in ChEMBL document CHEMBL1132919, “Structure-activity studies for a novel series of tricyclic substituted hexahydrobenz[e]isoindole alpha(1A) adrenoceptor antagonists as potential agents for the symptomatic treatment of benign prostatic hyperplasia (BPH)” (J Med Chem, 2000).

Assays:
Canis familiaris [1] = organism: Canis familiaris; assay: Antagonist dissociation constant in dog prostate, number of determinations => 3.; conditions: Canis lupus familiaris, Prostate gland; read-out: pA2 (converted)
[2] = molecular target: T1, Alpha-1A adrenergic receptor (Rattus norvegicus, UniProt P43140); assay: In vitro binding affinity using [3H]prazosin as radioligand against adrenoceptor alpha 1A
T1 sequence (P43140 whole entry): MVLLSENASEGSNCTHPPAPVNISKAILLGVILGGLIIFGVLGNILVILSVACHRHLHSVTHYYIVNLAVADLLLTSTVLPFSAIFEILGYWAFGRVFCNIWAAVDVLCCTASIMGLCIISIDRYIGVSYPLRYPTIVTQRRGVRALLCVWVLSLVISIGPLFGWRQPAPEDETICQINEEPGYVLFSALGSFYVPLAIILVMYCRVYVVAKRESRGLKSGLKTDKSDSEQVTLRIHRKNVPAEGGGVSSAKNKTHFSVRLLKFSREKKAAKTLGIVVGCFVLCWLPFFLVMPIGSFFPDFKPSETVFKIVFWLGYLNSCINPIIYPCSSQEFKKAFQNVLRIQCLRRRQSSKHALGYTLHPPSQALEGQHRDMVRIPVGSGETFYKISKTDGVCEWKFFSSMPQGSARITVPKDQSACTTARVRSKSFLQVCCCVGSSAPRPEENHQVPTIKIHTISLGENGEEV
How it was run: (§1)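 Binding to pharmacologically defined α1A site in rat submaxillary gland membranes; [3H]-prazosin ~200 pM, nonspecific binding with 10^-5 M phentolamine (final); ~0.1 mg protein per tube in 50 mM Tris-HCl pH 7.4, 60 min at 25 °C.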

Canis familiaris [3] = organism: Canis familiaris; assay: (§2) Intraurethral pressure (IUP) in Beagle dogs values are expressed as pseudo pA2 values.; type: functional, Canis lupus familiaris, Urethra
Rattus norvegicus [4] = organism: Rattus norvegicus; assay: Antagonist dissociation constant in rat spleen, number of determinations => 3.; conditions: read-out: pA2 (converted)
Rattus norvegicus [5] = organism: Rattus norvegicus; assay: Pseudo ED50 in Spontaneously Hypertensive Rat (SHR) model. Number determinations => 3.; type: functional
How it was run: (§3)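 Male SHR (300-325 g), briefly anesthetized with Penthrane, catheterized in femoral artery (MAP) and vein (dosing). After 2.5 h recovery and a 30 min predose control period, one iv antagonist dose per rat in an ascending paradigm; MAP and HR recorded over 60 min. Trapezoidal AUC of percent change in MAP (T60 AUC); ED50 is the dose lowering MAP by 50% of normotensive.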

[6] = molecular target: T2, Alpha-1B adrenergic receptor (Mesocricetus auratus, UniProt P18841); assay: In vitro binding affinity using [3H]prazosin as radioligand against adrenoceptor alpha 1b expressed in LTK cell; type: cell-based
T2 sequence (P18841 whole entry): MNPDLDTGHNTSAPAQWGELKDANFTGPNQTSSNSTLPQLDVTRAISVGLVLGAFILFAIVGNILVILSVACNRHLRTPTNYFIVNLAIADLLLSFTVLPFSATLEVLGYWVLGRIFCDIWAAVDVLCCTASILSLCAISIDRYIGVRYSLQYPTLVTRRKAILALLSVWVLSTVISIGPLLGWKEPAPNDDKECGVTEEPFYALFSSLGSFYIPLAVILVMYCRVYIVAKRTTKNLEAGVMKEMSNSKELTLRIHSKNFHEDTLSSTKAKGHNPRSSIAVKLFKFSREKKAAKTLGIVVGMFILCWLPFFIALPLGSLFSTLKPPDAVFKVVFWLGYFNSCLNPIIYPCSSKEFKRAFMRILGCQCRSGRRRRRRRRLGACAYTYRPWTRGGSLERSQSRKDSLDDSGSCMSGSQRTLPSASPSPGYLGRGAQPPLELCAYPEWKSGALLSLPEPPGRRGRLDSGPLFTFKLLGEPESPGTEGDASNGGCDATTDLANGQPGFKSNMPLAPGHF
How it was run: (§4)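 Membranes from mouse LTK- fibroblasts stably expressing cloned hamster α1B or rat α1D, grown in roller bottles, frozen in liquid N2 and stored at -70 °C. Incubated with [3H]-prazosin ~200 pM, ~0.1 mg protein per tube, in 50 mM Tris-HCl pH 7.4 for 60 min at 25 °C; nonspecific binding defined by 10^-5 M phentolamine (final).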

Rattus norvegicus [7] = organism: Rattus norvegicus; assay: Antagonist dissociation constant in rat vas deferens, number of determinations => 3.; conditions: read-out: pA2 (converted)
[8] = molecular target: T3, Alpha-1D adrenergic receptor (Rattus norvegicus, UniProt P23944); assay: In vitro binding affinity using [3H]prazosin as radioligand against adrenoceptor alpha 1d expressed in LTK cell; type: cell-based; how it was run: as §4
T3 sequence (P23944 whole entry): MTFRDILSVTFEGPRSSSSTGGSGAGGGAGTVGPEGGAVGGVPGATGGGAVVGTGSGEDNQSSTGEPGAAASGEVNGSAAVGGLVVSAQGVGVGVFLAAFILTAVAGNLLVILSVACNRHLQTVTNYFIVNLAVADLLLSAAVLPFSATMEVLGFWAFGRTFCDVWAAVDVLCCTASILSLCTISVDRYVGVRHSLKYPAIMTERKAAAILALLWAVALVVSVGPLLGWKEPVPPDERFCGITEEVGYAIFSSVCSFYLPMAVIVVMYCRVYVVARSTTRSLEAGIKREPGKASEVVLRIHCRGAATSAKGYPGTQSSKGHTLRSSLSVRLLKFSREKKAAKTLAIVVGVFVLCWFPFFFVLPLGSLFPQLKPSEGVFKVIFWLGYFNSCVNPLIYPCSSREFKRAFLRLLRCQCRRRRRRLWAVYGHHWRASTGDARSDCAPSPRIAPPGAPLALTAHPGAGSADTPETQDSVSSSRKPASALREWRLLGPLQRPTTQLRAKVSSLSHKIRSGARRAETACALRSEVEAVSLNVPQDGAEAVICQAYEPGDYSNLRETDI

[9] = molecular target: T1, Alpha-1A adrenergic receptor; assay: In vitro binding affinity using [3H]prazosin as radioligand against alpha-1A adrenergic receptor; how it was run: as §1
Rattus norvegicus [10] = organism: Rattus norvegicus; assay: Antagonist dissociation constant in rat spleen; conditions: read-out: pA2 (converted)
Rattus norvegicus [11] = organism: Rattus norvegicus; assay: Antagonist dissociation constant in rat vas deferens; conditions: read-out: pA2 (converted)
Cricetulus griseus = organism: Cricetulus griseus; assay: Ratio between Ki(alpha-1b)/Ki(alpha1A)
[12] = molecular target: T2, Alpha-1B adrenergic receptor; assay: In vitro binding affinity using [3H]prazosin as radioligand against alpha-1B adrenergic receptor expressed in LTK cell; type: cell-based; how it was run: as §4
Canis familiaris [13] = organism: Canis familiaris; assay: as §2; conditions: Canis lupus familiaris, Urethra, read-out: pA2 (converted)
Rattus norvegicus [14] = organism: Rattus norvegicus; assay: Determination of Pseudo pED50 in Spontaneously Hypertensive Rat (SHR) model. Number determinations => 3.; type: functional; how it was run: as §3
[15] = molecular target: T3, Alpha-1D adrenergic receptor; assay: In vitro binding affinity using [3H]prazosin as radioligand against alpha-1D adrenergic receptor expressed in LTK cell; type: cell-based; how it was run: as §4
Canis familiaris [16] = organism: Canis familiaris; assay: Antagonist dissociation constant in dog prostate; conditions: Canis lupus familiaris, Prostate gland, read-out: pA2 (converted)
Rattus norvegicus [17] = organism: Rattus norvegicus; assay: Pseudo ED50 in Spontaneously Hypertensive Rat (SHR) model; type: functional; how it was run: as §3
Rattus norvegicus [18] = organism: Rattus norvegicus; assay: Determination Pseudo pED50 in Spontaneously Hypertensive Rat (SHR) model; type: functional; how it was run: as §3

| Ki [6] [nM] | Ki [9] [nM] | Selectivity ratio (Cricetulus griseus) | Ki [12] [nM] | Ki [15] [nM] | Structure (SMILES) | IUP (Canis familiaris [3]) | Kb (Rattus norvegicus [4]) [nM] | SHR (Rattus norvegicus [5]) | Kb (Rattus norvegicus [7]) [nM] | Kb (Rattus norvegicus [10]) [nM] | Kb (Rattus norvegicus [11]) [nM] | Kb (Canis familiaris [13]) [nM] | also measured |
| --- | --- | --- | --- | --- | --- | --- | --- | --- | --- | --- | --- | --- | --- |
| 35.1 | – | – | – | – | COc1cccc2c1CC[C@H]1CN(CCn3c(=O)[nH]c4c(sc5ncc(Cl)nc54)c3=O)C[C@@H]21 | 8.28 | 44.7 | 4.77 | 1.1 | – | – | – | Kb (Canis familiaris [1]): 0.447 nM; Ki [2]: 0.69 nM; Ki [8]: 3.83 nM |
| 4.15 | – | – | – | – | COc1cccc2c1CC[C@H]1CN(CCn3c(=O)[nH]c4c(sc5ccc(Cl)nc54)c3=O)C[C@@H]21 | – | – | – | – | – | – | – | Ki [2]: 0.38 nM; Ki [8]: 0.61 nM |
| – | 0.59 | 10.4 | 6.12 | 0.69 | COc1cccc2c1CC[C@H]1CN(CCn3c(=O)[nH]c4c(sc5ncccc54)c3=O)C[C@@H]21 | – | – | – | – | 16.2 | 2.24 | 5.62 | pED50 (Rattus norvegicus [14]): 5.35; Kb (Canis familiaris [16]): 1.66 nM |
| – | – | – | 3.39 | 0.51 | COc1cccc2c1CC[C@H]1CN(CCn3c(=O)[nH]c4c(sc5cccnc54)c3=O)C[C@@H]21 | – | – | – | – | 12.9 | 1.17 | 6.76 | pED50 (Rattus norvegicus [17]): 5.33; Kb (Canis familiaris [16]): 0.776 nM |
| 0.2 | – | – | – | – | CCOc1ccccc1OCCN[C@H](C)Cc1ccc(OC)c(S(N)(=O)=O)c1 [TAMSULOSIN] | 8.87 | 0.204 | 7.33 | 0.339 | – | – | – | – |
| – | – | – | – | – | COc1cc2nc(N3CCN(C(=O)C4COc5ccccc5O4)CC3)nc(N)c2cc1OC (stereo unspecified) [DOXAZOSIN] | – | – | – | – | 0.309 | 2.04 | 75.9 | pED50 (Rattus norvegicus [18]): 6.5 |
| – | – | – | – | – | COc1cc2nc(N(C)CCCNC(=O)C3CCCO3)nc(N)c2cc1OC (stereo unspecified) [ALFUZOSIN] | 6.87 | 4.9 | 6.58 | 24.5 | – | – | – | – |
| – | – | – | – | – | COc1cc2nc(N3CCN(C(=O)C4CCCO4)CC3)nc(N)c2cc1OC (stereo unspecified) [TERAZOSIN] | 7.02 | 2.51 | 6.64 | – | – | – | – | – |
| – | 0.28 | 6.07 | 1.7 | 0.63 | COc1cccc2c1CC[C@H]1CN(CCn3c(=O)[nH]c4c(sc5ccc(C(=O)N(C)C)cc54)c3=O)C[C@@H]21 | – | – | – | – | – | – | – | – |
| – | 0.53 | 6.28 | 3.33 | 0.37 | COc1cccc2c1CC[C@H]1CN(CCn3c(=O)[nH]c4c(sc5cnccc54)c3=O)C[C@@H]21 | – | – | – | – | – | – | – | – |
